Reference: ChEMBL document CHEMBL1141277, “New phenylpropenoids, bis(1-phenylethyl)phenols, bisquinolinone alkaloid, and anti-inflammatory constituents from Zanthoxylum integrifoliolum” (J Nat Prod, 2007)

System: Neutrophil
Experiment: Antiinflammatory activity in human neutrophils assessed as fMLP-induced superoxide release after 5 mins by spectrometry
Assay type: functional, cell-based
Procedure, shortened: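 Neutrophils isolated from venous blood of healthy volunteers (20–35 years) by double-gradient Ficoll–Hypaque centrifugation, with hypotonic lysis of red cells. Cells at 1 × 10^6 cells/mL pretreated with test agents (100 µmol/L) at 37 °C for 5 min. Then stimulated with fMLP (1 µmol/L) with ferricytochrome c (0.5 mg/mL). Extracellular O2•– read continuously at 550 nm. Inhibition % = [(control−resting)−(compound−resting)]/(control−resting) × 100.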

Row | SMILES | IC50 [µM]
1 | COc1cc(/C=C/CO)ccc1OCC=C(C)C | > 100
2 | CC(C)=CCc1cc(/C=C/CO)ccc1O | 75.1
3 | CC(c1ccccc1)c1ccc(O)c(C(C)c2ccccc2)c1 (centres undefined) | > 100
4 | COc1cc([C@@H]2Oc3c(OC)cc(/C=C/CO)cc3[C@H]2CO)cc(OC)c1O | 11.8
5 | COc1cc([C@H]2Oc3c(OC)cc(/C=C/C=O)cc3[C@@H]2CO)ccc1O | 31.9
6 | C[C@H](c1ccccc1)c1cccc([C@@H](C)c2ccccc2)c1O | > 100
7 | Cn1c(=O)c2c(c3ccccc31)OC(C)(C)C=C2 | 4.28
8 | CC(C)(O)[C@H](O)COc1ccc(/C=C/CO)cc1 | 32.5
9 | COc1cc([C@H]2Oc3c(OC)cc(/C=C/C=O)cc3[C@@H]2CO)cc(OC)c1O | 19.3
10 | Cn1c(=O)c2c(c3ccccc31)O[C@]1(C)C[C@@H]3c4c(c5ccccc5[nH]c4=O)OC(C)(C)[C@H]3[C@H]2C1 | > 100
11 | CC(C)=CCOc1ccc(/C=C/CO)cc1 [EVOFOLIN C] | 9.64
12 | COc1cc2ccc(=O)oc2c(OC)c1OC [FRAXIDIN METHYL ETHER] | 47.1
13 | COc1c2ccoc2nc2c(OC)cccc12 [GAMMA-FAGARINE] | > 100
14 | COc1c2[nH]c3occc3c(OC)c-2ccc1=O [HAPLOPINE] | 57.3
15 | CC(C)Cc1ccc(C(C)C(=O)O)cc1 (centres undefined) [IBUPROFEN] | 32.5
16 | COc1cc2oc(=O)ccc2cc1O [ISOSCOPOLETIN] | 77.5
17 | Cn1c(=O)c2c(c3ccccc31)OC(C)(C)[C@@H]1[C@@H]2C[C@]2(C)C[C@H]1c1c(c3ccccc3n(C)c1=O)O2 [PARAENSIDIMERIN C] | > 100
18 | COc1cc2ccc(=O)oc2cc1OC [SCOPARONE] | > 100
19 | COc1cc(C=O)cc(OC)c1O [SYRINGALDEHYDE] | > 100
